Data as given in article PMC8153786 (ACS Omega, 2021).
Where two headings read alike, the source gives them in different places.

Key:
mCCL2-WT [1] = biological target: T1, mCCL2-WT (Mus musculus, UniProt P10148); experiment: Flavonol fluorescence quenching titration of mCCL2-WT; type: binding, murine; conditions: for quenching constant (Kq) / number of binding sites: mCCL2-WT; for quenching constant (Kq): Stern–Volmer, 25 °C, 50 μM protein; for number of binding sites: double-logarithmic plot
Outline: (§1)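 Each CCL2 variant (WT dimer or monomer, E. coli BL21(DE3)-expressed) was held at 50 μM and titrated with 10–100 μM flavonol from a 20 mM DMSO stock, at 25 °C. Trp W59 was excited at 295 nm and emission read at 300–450 nm, slits 5 nm. Buffer-only additions served as controls; runs in triplicate. Ksv and Kq came from Stern–Volmer analysis; Ka and n from a double-logarithmic plot, nonlinear regression and Scatchard analysis.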

hCCL2-M = hCCL2-M (Homo sapiens, UniProt P13500, P31A); experiment: Flavonol fluorescence quenching titration of hCCL2 monomer; type: binding; conditions: for quenching constant (Kq) / number of binding sites: hCCL2-M (monomer); for quenching constant (Kq): Stern–Volmer, 25 °C, 50 μM protein; for number of binding sites: double-logarithmic plot
Sequence of hCCL2-M (P13500 24-99 P31A): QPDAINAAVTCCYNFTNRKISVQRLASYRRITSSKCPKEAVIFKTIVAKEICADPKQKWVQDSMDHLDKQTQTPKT
Outline: as §1

mCCL2-M = mCCL2-M (Mus musculus, UniProt P10148, P31A); experiment: Flavonol fluorescence quenching titration of mCCL2 monomer; type: binding, murine; conditions: for quenching constant (Kq): Stern–Volmer, 50 μM protein
Sequence of mCCL2-M (P10148 24-148 P31A): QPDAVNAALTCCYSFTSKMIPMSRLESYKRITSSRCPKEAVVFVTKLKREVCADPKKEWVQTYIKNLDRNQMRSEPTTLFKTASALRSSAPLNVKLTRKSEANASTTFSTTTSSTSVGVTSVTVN
Outline: as §1

hCCL2-WT = hCCL2-WT (Homo sapiens, UniProt P13500); experiment: Flavonol fluorescence quenching titration of hCCL2-WT; type: binding; conditions: for quenching constant (Kq) / number of binding sites: hCCL2-WT; for quenching constant (Kq): Stern–Volmer, 25 °C, 50 μM protein; for number of binding sites: double-logarithmic plot
Sequence of hCCL2-WT (P13500 24-99): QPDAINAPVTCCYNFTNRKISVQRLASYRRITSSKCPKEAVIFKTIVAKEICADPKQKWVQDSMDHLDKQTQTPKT
Outline: as §1

mCCL2-WT [2] = biological target: T1, mCCL2-WT; experiment: 1H–15N HSQC NMR titration, chemical shift perturbation; type: binding, murine; conditions: mCCL2-WT 100 μM, protein/flavonol 1:5, comparison among the three flavonols
Outline: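 15N-labelled WT murine protein, expressed in E. coli BL21(DE3), at 100 μM in 50 mM Na2HPO4/50 mM NaCl, pH 6.0. 1H–15N HSQC spectra recorded at 500 MHz and 25 °C. Flavonol from a 20 mM DMSO stock was added stepwise up to protein/ligand 1:5. Per-residue CSP was calculated from combined ΔδH and ΔδN.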

bovine serum albumin = conditions: BSA–flavonol interactions ref 69; cited from earlier work
canine distemper virus = conditions: comparison with morin ref 67; cited from earlier work
[3] = mCCL2-M (monomer), double-logarithmic plot

T1 sequence (P10148 24-148): as the sequence (P10148 24-148 P31A) above, with A8P counted along it

Which results are given for `O=c1c(O)c(-c2cc(O)c(O)c(O)c2)oc2cc(O)cc(O)c12` [myricetin, 3,5,7-trihydroxy-2-(3,4,5-trihydroxyphenyl)chromen-4-one]?
Kd (mCCL2-WT [1]): 0.42 ± 0.03 µM; quenching constant (Kq) (mCCL2-WT [1]): 6.1 × 10^12 m^–1 s^–1; number of binding sites (mCCL2-WT [1]): 1.1 ± 0.2; Kd (hCCL2-M): 0.43 ± 0.02 µM; quenching constant (Kq) (hCCL2-M): 6.2 × 10^12 m^–1 s^–1; number of binding sites (hCCL2-M): 1.2 ± 0.2; Kd (mCCL2-M; dissociation constant (Kd), mCCL2-M (monomer), double-logarithmic plot, 25 °C): 0.4 ± 0.03 µM; quenching constant (Kq) (mCCL2-M; mCCL2-M (monomer), 25 °C): 6.3 × 10^12 m^–1 s^–1; number of binding sites (mCCL2-M; [3]): 1.2 ± 0.1; Kd (hCCL2-WT): 0.38 ± 0.04 µM; quenching constant (Kq) (hCCL2-WT): 5.8 × 10^12 m^–1 s^–1; number of binding sites (hCCL2-WT): 1.3 ± 0.2; perturbation of resonances in CSP maps (mCCL2-WT [2]): largest perturbation of resonances; binding constants (Ka) (bovine serum albumin): 4.9e+08 L/mol

For `O=c1c(O)c(-c2ccccc2)oc2cc(O)cc(O)c12` [galangin, reference compound], which “binding constants (Ka)” value (bovine serum albumin) is on record?
Its value is 643000 L/mol.

What does the source list for `O=c1c(O)c(-c2ccc(O)cc2)oc2cc(O)cc(O)c12` [kaempferol, 3,5,7-trihydroxy-2-(4-hydroxyphenyl)chromen-4-one]?
Kd (mCCL2-WT [1]): 24 ± 6 µM; quenching constant (Kq) (mCCL2-WT [1]): 5.0 × 10^12 m^–1 s^–1; number of binding sites (mCCL2-WT [1]): 1.1 ± 0.2; Kd (hCCL2-M): 25 ± 4 µM; quenching constant (Kq) (hCCL2-M): 5.3 × 10^12 m^–1 s^–1; number of binding sites (hCCL2-M): 1.1 ± 0.1; Kd (mCCL2-M): 26 ± 5 µM; quenching constant (Kq) (mCCL2-M; mCCL2-M (monomer), 25 °C): 5.1 × 10^12 m^–1 s^–1; Kd (hCCL2-WT): 26 ± 5 µM; quenching constant (Kq) (hCCL2-WT): 5.2 × 10^12 m^–1 s^–1; number of binding sites (hCCL2-WT): 1.1 ± 0.1; perturbation of resonances in CSP maps (mCCL2-WT [2]): the least; binding constants (Ka) (bovine serum albumin): 2.57e+06 L/mol

What does the source list for `O=c1c(O)c(-c2ccc(O)c(O)c2)oc2cc(O)cc(O)c12` [quercetin, 2-(3,4-dihydroxyphenyl)-3,5,7-trihydroxychromen-4-one]?
inhibitory activity (canine distemper virus): higher inhibitory activity than morin; Kd (mCCL2-WT [1]): 3.9 ± 0.5 µM; quenching constant (Kq) (mCCL2-WT [1]): 4.3 × 10^12 m^–1 s^–1; number of binding sites (mCCL2-WT [1]): 1.2 ± 0.2; Kd (hCCL2-M): 3.6 ± 0.5 µM; quenching constant (Kq) (hCCL2-M): 5.4 × 10^12 m^–1 s^–1; number of binding sites (hCCL2-M): 1.2 ± 0.1; Kd (mCCL2-M): 3.7 ± 0.4 µM; quenching constant (Kq) (mCCL2-M; mCCL2-M (monomer), 25 °C): 5.7 × 10^12 m^–1 s^–1; number of binding sites (mCCL2-M; [3]): 1.1 ± 0.2; Kd (hCCL2-WT): 3.5 ± 0.7 µM; quenching constant (Kq) (hCCL2-WT): 4.2 × 10^12 m^–1 s^–1; number of binding sites (hCCL2-WT): 1.1 ± 0.1; binding constants (Ka) (bovine serum albumin): 3.65e+07 L/mol
